Measurements reported in ChEMBL document CHEMBL4152196, “Design, synthesis and biological evaluation of novel trimethylangelicin analogues targeting nuclear factor kB (NF-kB)” (Eur J Med Chem, 2018).
Activity calls are given as the source filed them. The rule behind the calls is not given here.

Tests used:
[1] = Inhibition of NF-kappaB (unknown origin) assessed as decrease in NF-kappaB/DNA interaction using 32P-labeled target NF-kappaB double-stranded oligonucleotide after 30 mins by EMSA; set-up: species or system Homo sapiens
Outline: (§1)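 Purified NF-κB p50 (0.1 µl/20 µl, 50 gsu) was combined with 0.25 ng of ³²P-labeled double-stranded NF-κB consensus oligonucleotide. Bound 30 min at room temperature, then run on 6% polyacrylamide in 0.25× TBE at 200 V. IC₅₀ is 50% inhibition of the complex.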

Homo sapiens [2] = organism: Homo sapiens; test: Inhibition of NF-kappaB (unknown origin) assessed as decrease in NF-kappaB/DNA interaction at 12.5 to 100 uM using 32P-labeled target NF-kappaB double-stranded oligonucleotide after 30 mins by EMSA; outline: as §1
IB3-1 = test: Antiproliferative activity against human IB3-1 cells after 2 days by cell counting analysis; assay type: cell-based; settings: IB3-1, 48 h
Outline: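 IB3-1 cells from a CF patient (ΔF508/W1282X), immortalized with adeno12/SV40, grown in LHC-8 with 5% FBS and no gentamycin at 37°C/5% CO₂. Treated at 12.5, 25, 50, 100, 200 and 800 µM. Cells counted by Coulter counter after 2 days, with untreated cells in log phase. IC₅₀ is the concentration giving 50% inhibition of cell growth.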

Homo sapiens [3] = organism: Homo sapiens; test: Inhibition of NF-kappaB (unknown origin) assessed as decrease in NF-kappaB/DNA interaction at 12.5 uM using 32P-labeled target NF-kappaB double-stranded oligonucleotide after 30 mins by EMSA
Salmonella typhimurium [4] = test: Genotoxicity in Salmonella typhimurium TA98 assessed as revertant colonies at 100 uL/plate in presence of Sprague-Dawley rat S9 metabolic activation after 72 hrs by Ames test (reference value: 1); assay type: toxicity, organism-based; settings: salmonella enterica subsp. enterica serovar typhimurium
Salmonella typhimurium [5] = test: Genotoxicity in Salmonella typhimurium TA100 assessed as revertant colonies at 1 uL/plate in presence of Sprague-Dawley rat S9 metabolic activation after 72 hrs by Ames test (reference value: 1); assay type: toxicity, organism-based; settings: salmonella enterica subsp. enterica serovar typhimurium
Salmonella typhimurium [6] = test: Genotoxicity in Salmonella typhimurium TA98 assessed as revertant colonies at 5 uL/plate in presence of Sprague-Dawley rat S9 metabolic activation after 72 hrs by Ames test (reference value: 1); assay type: toxicity, organism-based; settings: salmonella enterica subsp. enterica serovar typhimurium
Salmonella typhimurium [7] = test: Genotoxicity in Salmonella typhimurium TA100 assessed as revertant colonies at 5 uL/plate in absence of Sprague-Dawley rat S9 metabolic activation after 72 hrs by Ames test (reference value: 1); assay type: toxicity, organism-based; settings: salmonella enterica subsp. enterica serovar typhimurium
Salmonella typhimurium [8] = test: Genotoxicity in Salmonella typhimurium TA98 assessed as revertant colonies at 50 uL/plate in absence of Sprague-Dawley rat S9 metabolic activation after 72 hrs by Ames test (reference value: 1); assay type: toxicity, organism-based; settings: salmonella enterica subsp. enterica serovar typhimurium
Salmonella typhimurium [9] = test: Genotoxicity in Salmonella typhimurium TA100 assessed as revertant colonies at 10 uL/plate in absence of Sprague-Dawley rat S9 metabolic activation after 72 hrs by Ames test (reference value: 1); assay type: toxicity, organism-based; settings: salmonella enterica subsp. enterica serovar typhimurium
Salmonella typhimurium [10] = test: Genotoxicity in Salmonella typhimurium TA100 assessed as revertant colonies at 100 uL/plate in presence of Sprague-Dawley rat S9 metabolic activation after 72 hrs by Ames test (reference value: 1); assay type: toxicity, organism-based; settings: salmonella enterica subsp. enterica serovar typhimurium
Salmonella typhimurium [11] = test: Genotoxicity in Salmonella typhimurium TA98 assessed as revertant colonies at 10 uL/plate in presence of Sprague-Dawley rat S9 metabolic activation after 72 hrs by Ames test (reference value: 1); assay type: toxicity, organism-based; settings: salmonella enterica subsp. enterica serovar typhimurium
Salmon testes DNA [12] = test: Induction of damage in salmon testes DNA at 100 uM in presence of 2.5 to 7.5 J/cm2 UVA irradiation by ethidium bromide dye-based agarose gel electrophoresis analysis; assay type: nucleic-acid assay; settings: salmonidae
Salmonella typhimurium [13] = test: Genotoxicity in Salmonella typhimurium TA98 assessed as revertant colonies at 50 uL/plate in presence of Sprague-Dawley rat S9 metabolic activation after 72 hrs by Ames test (reference value: 1); assay type: toxicity, organism-based; settings: salmonella enterica subsp. enterica serovar typhimurium
Salmonella typhimurium [14] = test: Genotoxicity in Salmonella typhimurium TA100 assessed as revertant colonies at 10 uL/plate in presence of Sprague-Dawley rat S9 metabolic activation after 72 hrs by Ames test (reference value: 1); assay type: toxicity, organism-based; settings: salmonella enterica subsp. enterica serovar typhimurium
Salmonella typhimurium [15] = test: Genotoxicity in Salmonella typhimurium TA98 assessed as revertant colonies at 100 uL/plate in absence of Sprague-Dawley rat S9 metabolic activation after 72 hrs by Ames test (reference value: 1); assay type: toxicity, organism-based; settings: salmonella enterica subsp. enterica serovar typhimurium
Salmonella typhimurium [16] = test: Genotoxicity in Salmonella typhimurium TA100 assessed as revertant colonies at 100 uL/plate in absence of Sprague-Dawley rat S9 metabolic activation after 72 hrs by Ames test (reference value: 1); assay type: toxicity, organism-based; settings: salmonella enterica subsp. enterica serovar typhimurium
Salmonella typhimurium [17] = test: Genotoxicity in Salmonella typhimurium TA98 assessed as revertant colonies at 1 uL/plate in presence of Sprague-Dawley rat S9 metabolic activation after 72 hrs by Ames test (reference value: 1); assay type: toxicity, organism-based; settings: salmonella enterica subsp. enterica serovar typhimurium
Salmonella typhimurium [18] = test: Genotoxicity in Salmonella typhimurium TA100 assessed as revertant colonies at 1 uL/plate in absence of Sprague-Dawley rat S9 metabolic activation after 72 hrs by Ames test (reference value: 1); assay type: toxicity, organism-based; settings: salmonella enterica subsp. enterica serovar typhimurium
Salmonella typhimurium [19] = test: Genotoxicity in Salmonella typhimurium TA100 assessed as revertant colonies at 5 uL/plate in presence of Sprague-Dawley rat S9 metabolic activation after 72 hrs by Ames test (reference value: 1); assay type: toxicity, organism-based; settings: salmonella enterica subsp. enterica serovar typhimurium
Salmonella typhimurium [20] = test: Genotoxicity in Salmonella typhimurium TA98 assessed as revertant colonies at 1 uL/plate in absence of Sprague-Dawley rat S9 metabolic activation after 72 hrs by Ames test (reference value: 1); assay type: toxicity, organism-based; settings: salmonella enterica subsp. enterica serovar typhimurium
Salmonella typhimurium [21] = test: Genotoxicity in Salmonella typhimurium TA98 assessed as revertant colonies at 10 uL/plate in absence of Sprague-Dawley rat S9 metabolic activation after 72 hrs by Ames test (reference value: 1); assay type: toxicity, organism-based; settings: salmonella enterica subsp. enterica serovar typhimurium
Salmonella typhimurium [22] = test: Genotoxicity in Salmonella typhimurium TA100 assessed as revertant colonies at 50 uL/plate in presence of Sprague-Dawley rat S9 metabolic activation after 72 hrs by Ames test (reference value: 1); assay type: toxicity, organism-based; settings: salmonella enterica subsp. enterica serovar typhimurium
Salmon testes DNA [23] = test: Induction of damage in salmon testes DNA at 100 uM in absence of 2.5 to 7.5 J/cm2 UVA irradiation by ethidium bromide dye-based agarose gel electrophoresis analysis; assay type: nucleic-acid assay; settings: salmonidae
Salmonella typhimurium [24] = test: Genotoxicity in Salmonella typhimurium TA100 assessed as revertant colonies at 50 uL/plate in absence of Sprague-Dawley rat S9 metabolic activation after 72 hrs by Ames test (reference value: 1); assay type: toxicity, organism-based; settings: salmonella enterica subsp. enterica serovar typhimurium
Salmonella typhimurium [25] = test: Genotoxicity in Salmonella typhimurium TA98 assessed as revertant colonies at 5 uL/plate in absence of Sprague-Dawley rat S9 metabolic activation after 72 hrs by Ames test (reference value: 1); assay type: toxicity, organism-based; settings: salmonella enterica subsp. enterica serovar typhimurium

Cc1cc2c(C(C)C)cc(=O)oc2c2c(C)coc12
IC50 [1]: 18.9 µM | inhibition (Homo sapiens [2]): Active | IC50 (IB3-1): > 200 µM

CCc1cc(=O)oc2c1cc(C)c1occ(C)c12
IC50 [1]: 8 µM | inhibition (Homo sapiens [3]): Active | inhibition (Homo sapiens [2]): Active | IC50 (IB3-1): 50 µM

CCCc1cc(=O)oc2c1cc(C)c1occ(C)c12
IC50 [1]: 21.9 µM | inhibition (Homo sapiens [2]): Active | IC50 (IB3-1): 200 µM

CCc1cc2c(C)cc(=O)oc2c2c(C)coc12
IC50 [1]: 24 µM | inhibition (Homo sapiens [2]): Active | IC50 (IB3-1): > 200 µM

CCCc1cc(=O)oc2c1cc(CC)c1occ(C)c12
IC50 [1]: 19.8 µM | inhibition (Homo sapiens [2]): Active | IC50 (IB3-1): 162 µM

Cc1cc(=O)oc2c1cc(C)c1occ(C)c12
T/C (Salmonella typhimurium [4]): 6.86 | T/C (Salmonella typhimurium [5]): 1.1 | T/C (Salmonella typhimurium [6]): 1.9 | T/C (Salmonella typhimurium [7]): 1.03 | T/C (Salmonella typhimurium [8]): 0.97 | T/C (Salmonella typhimurium [9]): 1.06 | T/C (Salmonella typhimurium [10]): 2.52 | T/C (Salmonella typhimurium [11]): 4.5 | Activity (Salmon testes DNA [12]): Active | T/C (Salmonella typhimurium [13]): 8.25 | T/C (Salmonella typhimurium [14]): 1.04 | T/C (Salmonella typhimurium [15]): 1.22 | T/C (Salmonella typhimurium [16]): 1.03 | T/C (Salmonella typhimurium [17]): 0.75 | inhibition (Homo sapiens [2]): Active | T/C (Salmonella typhimurium [18]): 0.99 | T/C (Salmonella typhimurium [19]): 1 | T/C (Salmonella typhimurium [20]): 1.03 | T/C (Salmonella typhimurium [21]): 1.16 | T/C (Salmonella typhimurium [22]): 1.16 | Activity (Salmon testes DNA [23]): Active | T/C (Salmonella typhimurium [24]): 1.09 | T/C (Salmonella typhimurium [25]): 0.63

CCc1cc(=O)oc2c1cc(CC)c1occ(C)c12
IC50 [1]: 17.8 µM | inhibition (Homo sapiens [2]): Active | IC50 (IB3-1): > 200 µM
